EBI2 antag: antagonists of human EBI2 receptor. P32249. EBI2 beta-arrestin recruitment, luminescence, 7a,25-OHC stimulated. inhibition, % at 5 µM. 0.81% of 360,000 active; in the data active = inhibition above about 38%;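 note: enzyme fragment complementation signal reports receptor beta-arrestin coupling in cells; 0% = agonist plus DMSO wells and 100% = wells without agonist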
Target sequence (P32249 whole entry, looked up, the tested form may be a part): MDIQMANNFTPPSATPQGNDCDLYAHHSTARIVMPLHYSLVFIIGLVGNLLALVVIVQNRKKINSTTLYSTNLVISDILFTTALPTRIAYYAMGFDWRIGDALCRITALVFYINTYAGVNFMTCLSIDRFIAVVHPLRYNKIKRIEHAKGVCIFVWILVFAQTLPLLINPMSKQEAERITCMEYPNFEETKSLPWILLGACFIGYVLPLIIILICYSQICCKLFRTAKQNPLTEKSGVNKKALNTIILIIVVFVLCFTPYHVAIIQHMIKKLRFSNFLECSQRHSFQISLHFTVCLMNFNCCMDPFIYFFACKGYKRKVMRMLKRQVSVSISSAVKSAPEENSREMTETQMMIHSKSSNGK
Myeloid diff MLP: compounds promoting myeloid differentiation; ER-HoxA9 myeloid progenitors, lysozyme-GFP differentiation, flow cytometry; calls only at 10 µM; 1% of 360,000 active;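 active = normalized GFP-positive differentiation at or above the plate's own cutoff, the solvent-only control mean plus 3 SD; inconclusive = no clear call, values can overlap the other calls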;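 note: cells exposed to compound for four days before flow analysis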
MC4R barr agon: agonists of human melanocortin 4 receptor (MC4R) beta-arrestin; U2OS MC4R beta-arrestin complementation, luminescence; percent of melanotan II response, DMSO zero; P32245; 0.98% of 360,000 active; activation, % at 8.9 µM; AID 540308;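 active = activation above a per-plate cutoff, the mean activation of sample wells on that plate plus 3 SD, cut at about 8% in these data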
Exocytosis inh: blocks lytic granule exocytosis; TALL-104 LAMP-1 surface exposure, flow cytometry; cells stimulated with thapsigargin and PMA; inhibition, % at 10 µM; 0.66% of 360,000 active;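 active = inhibition above about 55%, limit read from the data; inconclusive = no clear call, values can overlap the other calls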
MC4R antag cAMP: antagonists of human melanocortin 4 receptor (MC4R); AID 540295; MC4R-expressing cells, MTII-stimulated cAMP, LANCE TR-FRET; inhibition, % at 6.5 µM; 0.48% of 360,000 active; P32245;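 active = inhibition above its plate's cutoff, the mean of tested wells on that plate plus 3 SD, cut at about 29% in these data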;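 note: 0% = Melanotan II alone and 100% = Melanotan II plus saturating MCL0020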
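Test system: U2OS cells stably expressing human melanocortin 4 receptor (MC4R); also added: Melanotan II challenge; compound: 6.5 µM single dose; timing: 30-min compound preincubation, 1-h Melanotan II challenge, 1-h detection, room temperature; signal: Eu-cAMP/anti-cAMP TR-FRET, emission 671 nm; repeats: one well per compound, no replicates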
Numbers without * were called inactive; ! = not active in a repeat. Only some compounds are listed: those with a hit (about 3.7% of all), similar ones and a draw of the others.

`Cc1ncsc1CCOC(=O)C12CC3CC(CC(C3)C1)C2` gave EBI2 antag -8, Myeloid diff MLP inactive, MC4R barr agon 4, Exocytosis inh 2 and MC4R antag cAMP 7.
`CN(C)CCCN(C(=O)c1ccc(S(=O)(=O)N2CCc3ccccc3C2)cc1)c1nc2c(F)cc(F)cc2s1` gave EBI2 antag 3, Myeloid diff MLP inactive, MC4R barr agon 1, Exocytosis inh 51 and MC4R antag cAMP 6.
Screening COC(=O)c1ccc2nc(C3CCCCC3)c(Cc3cccc(Cl)c3)n2c1 returned EBI2 antag 29, Myeloid diff MLP inactive and Exocytosis inh 3.
`CCOC(=O)C1=C(CSc2nc3c(cc2C#N)CCC3)OC(N)=C(C#N)C1c1ccccc1` (stereo not drawn) gave EBI2 antag 4, Myeloid diff MLP inactive, MC4R barr agon 0, Exocytosis inh -3 and MC4R antag cAMP 13.
`CN1CCN(C(=O)c2ccc3c(c2)N(Cc2ccc(Cl)cc2)C(=O)c2ccccc2S3=O)CC1` (stereo not drawn) gave EBI2 antag -1, Myeloid diff MLP active, MC4R barr agon 0, Exocytosis inh 17 and MC4R antag cAMP 12.
`O=C(NCc1ccccc1C(F)(F)F)c1cccc2c1C(=O)c1ccc(N3CCC(N4CCCCC4)CC3)cc1S2(=O)=O` gave EBI2 antag -7, Myeloid diff MLP active, MC4R barr agon 0, Exocytosis inh 9 and MC4R antag cAMP 3.
For O=[N+]([O-])c1ccc(N=Nc2ccc(O)c3ccccc23)cc1 the results were EBI2 antag 0, Myeloid diff MLP active, MC4R barr agon -1, Exocytosis inh -3 and MC4R antag cAMP -2.
Screening Cc1ccc(NC(=O)c2sc3ncn(CC(=O)N4CCOCC4)c(=O)c3c2C)c(Br)c1 returned EBI2 antag 5, Myeloid diff MLP inactive, MC4R barr agon -4, Exocytosis inh -1 and MC4R antag cAMP 2.
Screening CCOC(=O)C1=C(O)/C(=C/c2cn(CC(=O)NCC3CCCO3)c3ccccc23)SC1=Nc1ccc(C)cc1 (stereo not drawn) returned EBI2 antag 49*, Myeloid diff MLP inactive, MC4R barr agon 3, Exocytosis inh -1 and MC4R antag cAMP 7.
`CC(c1ccc(O)cc1)(c1ccc(O)cc1)c1ccc(CCBr)cc1` gave EBI2 antag -5, Myeloid diff MLP inactive, MC4R barr agon 18*, Exocytosis inh 2 and MC4R antag cAMP 4.
`CCCCCC/C=C/c1ccc([C@H]2[C@H]3C=CC[C@@H](C)[C@@H]3C(=O)N2Cc2ccccc2)c(F)c1` gave EBI2 antag 4, Myeloid diff MLP inactive, MC4R barr agon 2, Exocytosis inh 8 and MC4R antag cAMP 4.
Screening Cc1cccc(Cn2c(=O)n(Cc3ccco3)c(=O)c3ccccc32)c1 returned EBI2 antag 61*, Myeloid diff MLP inactive, MC4R barr agon 0, Exocytosis inh -7 and MC4R antag cAMP 15.
O=C(C[C@H]1CC[C@@H]2[C@H](COC[C@@H](O)CN2Cc2cccc(F)c2)O1)NCC1CCCCC1 was read as EBI2 antag -11, Myeloid diff MLP inactive and Exocytosis inh 14.
`CC(C)(C)C(=O)Nc1ccc(N2CCN(C(=O)c3cccs3)CC2)cc1` gave EBI2 antag -5, Myeloid diff MLP active, MC4R barr agon -2, Exocytosis inh 11 and MC4R antag cAMP 3.
Screening COc1ccc(C(=O)NC(C)c2ccccc2)cc1Br (stereo not drawn) returned EBI2 antag 12, Myeloid diff MLP active, MC4R barr agon 1, Exocytosis inh 0 and MC4R antag cAMP -1.
CCOC(=O)CS(=O)(=O)c1nc(-c2ccccc2)cc(C(F)(F)F)n1 was read as EBI2 antag 20, Myeloid diff MLP inactive, MC4R barr agon -4, Exocytosis inh 30 and MC4R antag cAMP 13.
COc1cc(/C=C(\C#N)c2nnc(N3CCOCC3)n2-c2ccccc2)ccc1O was read as EBI2 antag -11, Myeloid diff MLP inactive, MC4R barr agon 3, Exocytosis inh 7 and MC4R antag cAMP -14.
`CC(C)C[C@H]1C(=O)N2CCC[C@H]2[C@]2(O)O[C@](NC(=O)[C@@H]3C=C4c5cccc6[nH]c(Br)c(c56)CC4N(C)C3)(C(C)C)C(=O)N12` (stereo partly drawn) gave EBI2 antag 89*, Myeloid diff MLP inactive, MC4R barr agon -1, Exocytosis inh 1 and MC4R antag cAMP 16.
CS(=O)(=O)c1nc(S(=O)(=O)c2ccc(Cl)cc2)c(N2CCN(CCO)CC2)s1 was read as EBI2 antag -7, Myeloid diff MLP active, MC4R barr agon 0, Exocytosis inh -3 and MC4R antag cAMP -1.
For N#C/C(=C\c1ccc(OCc2ccccc2)cc1)C(=O)Nc1nc2c(s1)CCN(Cc1ccccc1)C2 the results were EBI2 antag -3, Myeloid diff MLP inactive, MC4R barr agon -2, Exocytosis inh -1 and MC4R antag cAMP 5.
CCN1CCN(c2ccc(NC(=O)c3cccc(OCc4ccccc4)c3)cc2)CC1 was read as EBI2 antag 4, Myeloid diff MLP inactive, MC4R barr agon 6, Exocytosis inh 23 and MC4R antag cAMP 3.
For COc1ccc(CNC(=O)CN(Cc2ccc(Cl)cc2)S(=O)(=O)c2ccccc2)cc1 the results were EBI2 antag 4, Myeloid diff MLP active, MC4R barr agon -1, Exocytosis inh 48 and MC4R antag cAMP 12.
`COC(=O)c1cc2c(ccn2-c2ccc(F)cc2)n1CC(=O)C(C)(C)C` gave EBI2 antag 13, Myeloid diff MLP inactive, MC4R barr agon -3, Exocytosis inh 32 and MC4R antag cAMP 8.
Screening CC(C)Cn1c(N)c(C(=O)COC(=O)c2cc(-c3ccco3)nc3ccccc23)c(=O)n(C)c1=O returned EBI2 antag -1, Myeloid diff MLP active, MC4R barr agon -1, Exocytosis inh -13 and MC4R antag cAMP 11.
`CCN(CC)C(=O)Cn1c(C)c(/C=C/c2cc[n+](C)cc2)c2ccccc21` gave EBI2 antag -11, Myeloid diff MLP active, MC4R barr agon -1, Exocytosis inh 5 and MC4R antag cAMP -29.
Screening Cc1ccc2ccccc2c1C(O)c1ncc(-c2ccccc2)[nH]1 (stereo not drawn) returned EBI2 antag -2, Myeloid diff MLP inactive, MC4R barr agon -2, Exocytosis inh -3 and MC4R antag cAMP 2.
For COc1ccc(/C=N/NC(=O)c2ccc(Cl)cc2)cc1Cn1cc(Cl)cn1 the results were EBI2 antag 30, Myeloid diff MLP inactive, MC4R barr agon 8.7*, Exocytosis inh -2 and MC4R antag cAMP 0.
Screening CC(C)(C)c1ccc(OCc2ccc(C(=O)N/N=C/c3ccc([N+](=O)[O-])cc3)o2)cc1 returned EBI2 antag 0, Myeloid diff MLP inactive, MC4R barr agon 9.1*, Exocytosis inh -2 and MC4R antag cAMP 11.
Screening C=CCNC(=O)c1c(Br)cnn1-c1ccc(C)cc1 returned EBI2 antag 6, Myeloid diff MLP inactive, MC4R barr agon -1, Exocytosis inh -3 and MC4R antag cAMP 8.
FC(F)(F)c1cc(CCN2CCNC[C@@H]2CC2CCCCC2)cc(C(F)(F)F)c1 was read as EBI2 antag 0, Myeloid diff MLP inactive, MC4R barr agon 8.7*, Exocytosis inh -5 and MC4R antag cAMP 1.

Screening data as filed in PubChem BioAssay.
